ChEMBL document CHEMBL1125148, “(R)-4-oxo-5-phosphononorvaline: a new competitive glutamate antagonist at the NMDA receptor complex” (J Med Chem, 1990)

Key:
[1] = In vitro binding affinity towards N-methyl-D-aspartate glutamate receptor of the glutamate receptor using [3H]CPP as radioligand in rat cerebral cortical membranes.; format: cell membranes, Membrane
Method in brief: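 Rat brain membranes incubated with 10 nM [3H]CPP across a range of unlabeled antagonist concentrations. Specific binding was measured by centrifugation assay and expressed as percent inhibition versus concentration.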

[2] = biological target: Glutamate receptor ionotropic, kainate 3 (Rattus norvegicus, UniProt P42264); experiment: Binding affinity towards Ionotropic glutamate receptor kainate using [3H]-kainic acid as radioligand; Inactive
Sequence of Glutamate receptor ionotropic, kainate 3 (P42264 whole entry): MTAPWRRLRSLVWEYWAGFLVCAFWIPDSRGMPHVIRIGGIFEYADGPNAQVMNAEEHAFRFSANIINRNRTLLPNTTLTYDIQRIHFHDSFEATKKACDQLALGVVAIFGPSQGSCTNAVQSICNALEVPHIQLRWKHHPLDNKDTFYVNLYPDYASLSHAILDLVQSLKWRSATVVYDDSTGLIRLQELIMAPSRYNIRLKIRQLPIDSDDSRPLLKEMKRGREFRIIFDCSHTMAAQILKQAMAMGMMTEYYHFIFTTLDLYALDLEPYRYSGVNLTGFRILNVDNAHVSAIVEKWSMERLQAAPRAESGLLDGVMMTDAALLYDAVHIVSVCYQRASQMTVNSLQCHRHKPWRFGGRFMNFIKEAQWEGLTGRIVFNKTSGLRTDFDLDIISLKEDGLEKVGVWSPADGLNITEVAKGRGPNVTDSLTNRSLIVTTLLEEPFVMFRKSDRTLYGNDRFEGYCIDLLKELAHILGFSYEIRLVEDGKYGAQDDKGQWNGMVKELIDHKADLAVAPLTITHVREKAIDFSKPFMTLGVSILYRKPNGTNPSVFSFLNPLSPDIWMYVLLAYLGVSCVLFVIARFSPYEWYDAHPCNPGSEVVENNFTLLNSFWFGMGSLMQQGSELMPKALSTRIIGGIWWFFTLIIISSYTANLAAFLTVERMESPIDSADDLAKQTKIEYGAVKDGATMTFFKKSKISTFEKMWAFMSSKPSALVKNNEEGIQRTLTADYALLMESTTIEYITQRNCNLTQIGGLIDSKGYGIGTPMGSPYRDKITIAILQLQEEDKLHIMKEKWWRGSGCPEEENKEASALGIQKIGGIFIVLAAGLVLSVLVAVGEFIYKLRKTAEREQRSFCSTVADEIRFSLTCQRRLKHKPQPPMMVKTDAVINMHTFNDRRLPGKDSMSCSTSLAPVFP

Glutamate receptor 1 = Glutamate receptor 1 (Rattus norvegicus, UniProt P19490); experiment: Binding affinity towards AMPA receptor using [3H]AMPA as radioligand; Inactive
Sequence of Glutamate receptor 1 (P19490 whole entry): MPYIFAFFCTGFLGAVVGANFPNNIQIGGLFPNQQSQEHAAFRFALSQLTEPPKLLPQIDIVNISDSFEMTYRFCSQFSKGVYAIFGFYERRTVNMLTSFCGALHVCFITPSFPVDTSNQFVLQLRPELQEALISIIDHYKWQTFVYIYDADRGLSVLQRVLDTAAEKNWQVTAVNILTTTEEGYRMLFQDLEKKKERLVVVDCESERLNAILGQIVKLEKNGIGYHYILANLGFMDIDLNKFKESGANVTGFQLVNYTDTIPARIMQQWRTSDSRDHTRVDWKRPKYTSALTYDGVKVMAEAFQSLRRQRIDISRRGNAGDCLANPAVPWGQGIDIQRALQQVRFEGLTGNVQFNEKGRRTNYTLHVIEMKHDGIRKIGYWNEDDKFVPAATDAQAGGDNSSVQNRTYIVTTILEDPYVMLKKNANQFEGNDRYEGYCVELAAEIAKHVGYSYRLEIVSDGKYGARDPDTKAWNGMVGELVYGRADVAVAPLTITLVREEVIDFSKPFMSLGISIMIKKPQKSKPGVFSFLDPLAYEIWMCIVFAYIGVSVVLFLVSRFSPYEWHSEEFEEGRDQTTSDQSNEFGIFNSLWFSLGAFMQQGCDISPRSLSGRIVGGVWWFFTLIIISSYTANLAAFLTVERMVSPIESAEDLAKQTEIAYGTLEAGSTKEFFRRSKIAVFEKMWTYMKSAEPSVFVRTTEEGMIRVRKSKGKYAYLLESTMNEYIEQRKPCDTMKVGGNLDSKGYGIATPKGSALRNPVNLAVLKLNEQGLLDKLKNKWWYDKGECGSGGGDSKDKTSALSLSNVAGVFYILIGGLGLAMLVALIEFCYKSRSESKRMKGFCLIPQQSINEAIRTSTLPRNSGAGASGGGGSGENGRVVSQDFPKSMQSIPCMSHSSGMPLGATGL

Rattus norvegicus = organism: Rattus norvegicus; experiment: Percent inhibition of glutamate activity against cGMP was determined; format: functional

Row | Compound | Ki [1] | Ki [2] | Ki (Glutamate receptor 1) | IC50 (Rattus norvegicus)
1 | O=C(O)C1CN(CCCP(=O)(O)O)CCN1 (stereo not given) | 0.131 µM | > 100 µM | > 100 µM | 0.8 µM
2 | NC(CCCP(=O)(O)O)C(=O)O (stereo not given) | 0.176 µM | > 100 µM | > 100 µM | 5.5 µM
3 | N[C@H](CC(=O)CP(=O)(O)O)C(=O)O | 0.109 µM | > 100 µM | > 100 µM | 5.9 µM
4 | NC(CCCCCP(=O)(O)O)C(=O)O (stereo not given) [AP-7] | 0.73 µM | > 100 µM | > 100 µM | 14.1 µM
5 | O=C(O)[C@@H]1C[C@H](CP(=O)(O)O)CCN1 [SELFOTEL] | 0.099 µM | > 100 µM | > 100 µM | 1.1 µM
